# Data reported in ChEMBL document CHEMBL1240379, “Combined ramR mutation and presence of a Tn1721-associated tet(A) variant in a clinical isolate of Salmonella enterica serovar Hadar resistant to tigecycline” (2010).
# Columns and labels:
# [1] = Antibacterial activity against Salmonella enterica serovar Hadar VA5649 harboring ramR-5649 mutant gene by Etest method; format: functional, Salmonella enterica subsp. enterica serovar Hadar
# Salmonella enterica [2] = assay: Antibacterial activity against wild type Salmonella enterica TY2313 by Etest method; format: functional
# [3] = Antibacterial activity against Salmonella enterica serovar Hadar VA5649 harboring wild type ramR-2313 gene by Etest method; format: functional, Salmonella enterica subsp. enterica serovar Hadar
# [4] = Antibacterial activity against Salmonella enterica serovar Hadar VA5649 expressing ACYC177 plasmid by Etest method; format: functional, Salmonella enterica subsp. enterica serovar Hadar
# [5] = Antibacterial activity against Salmonella enterica serovar Hadar VA5649 by Etest method; format: functional, Salmonella enterica subsp. enterica serovar Hadar
# Escherichia coli [6] = assay: Antibacterial activity against Escherichia coli DH10B expressing Tn1721-tet(A) carrying plasmid SK2 by Etest method; format: functional; conditions: K-12 DH10B
# Escherichia coli [7] = assay: Antibacterial activity against Escherichia coli DH10B by Etest method; format: functional; conditions: K-12 DH10B
# Escherichia coli [8] = assay: Antibacterial activity against Escherichia coli DH10B harboring Tn1721-tet(A) carrying plasmid by Etest method; format: functional; conditions: K-12 DH10B
# Escherichia coli [9] = assay: Antibacterial activity against Escherichia coli DH10B expressing SK2 plasmid by Etest method; format: functional; conditions: K-12 DH10B
# Escherichia coli [10] = assay: Antibacterial activity against Escherichia coli DH10B expressing Tn1721-tet(A) carrying plasmid SK2 by broth microdilution assay; format: functional; conditions: K-12 DH10B
# Method in brief: (§1)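 Tigecycline MIC by broth microdilution using a commercial tigecycline panel with freshly prepared Mueller-Hinton II broth less than 12 h old. Susceptible, intermediate or resistant category assigned by EUCAST clinical breakpoints.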
# Escherichia coli [11] = assay: Antibacterial activity against Escherichia coli DH10B expressing SK2 plasmid by broth microdilution assay; format: functional; conditions: K-12 DH10B
# Method in brief: (§2)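 MIC by broth microdilution on a commercial ready-made drug panel, using freshly prepared Mueller-Hinton II broth (under 12 h old). MIC categories interpreted against EUCAST clinical breakpoints (susceptible, intermediate or resistant).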
# [12] = Antibacterial activity against Salmonella enterica serovar Hadar VA5649 expressing ACYC177 plasmid by both microdilution assay; format: functional, Salmonella enterica subsp. enterica serovar Hadar; method in brief: as §1
# [13] = Antibacterial activity against Salmonella enterica serovar Hadar VA5649 harboring wild type ramR-2313 gene by both microdilution assay; format: functional, Salmonella enterica subsp. enterica serovar Hadar; method in brief: as §1
# Salmonella enterica [14] = assay: Antibacterial activity against wild type Salmonella enterica TY2313 by broth microdilution assay; format: functional; method in brief: as §2
# Escherichia coli [15] = assay: Antibacterial activity against Escherichia coli DH10B harboring Tn1721-tet(A) carrying plasmid by broth microdilution assay; format: functional; conditions: K-12 DH10B; method in brief: as §1
# [16] = Antibacterial activity against Salmonella enterica serovar Hadar VA5649 harboring ramR-5649 mutant gene by both microdilution assay; format: functional, Salmonella enterica subsp. enterica serovar Hadar; method in brief: as §1
# [17] = Antibacterial activity against Salmonella enterica serovar Hadar VA5649 by both microdilution assay; format: functional, Salmonella enterica subsp. enterica serovar Hadar; method in brief: as §1
# Escherichia coli [18] = assay: Antibacterial activity against Escherichia coli DH10B by broth microdilution assay; format: functional; conditions: K-12 DH10B; method in brief: as §2
compound,measurement,setting,value
O=C(N[C@H](CO)[C@H](O)c1ccc([N+](=O)[O-])cc1)C(Cl)Cl [CHLORAMPHENICOL],MIC,[1],8 µg/mL
same,MIC,Salmonella enterica [2],2 µg/mL
same,MIC,[3],2 µg/mL
same,MIC,[4],8 µg/mL
same,MIC,[5],8 µg/mL
O=C(O)c1cn(C2CC2)c2cc(N3CCNCC3)c(F)cc2c1=O [CIPROFLOXACIN],MIC,[1],1 µg/mL
same,MIC,[3],0.25 µg/mL
same,MIC,[4],1 µg/mL
same,MIC,[5],1 µg/mL
CN(C)c1ccc(O)c2c1C[C@H]1C[C@H]3[C@H](N(C)C)C(O)=C(C(N)=O)C(=O)[C@@]3(O)C(O)=C1C2=O [MINOCYCLINE],MIC,Escherichia coli [6],8 µg/mL
same,MIC,Escherichia coli [7],0.75 µg/mL
same,MIC,Escherichia coli [8],8 µg/mL
same,MIC,[5],32 µg/mL
same,MIC,Escherichia coli [9],0.75 µg/mL
CN(C)c1cc(NC(=O)CNC(C)(C)C)c(O)c2c1C[C@H]1C[C@H]3[C@H](N(C)C)C(O)=C(C(N)=O)C(=O)[C@@]3(O)C(O)=C1C2=O [TIGECYCLINE],MIC,Escherichia coli [10],0.25 µg/mL
same,MIC,Escherichia coli [11],0.065 µg/mL
same,MIC,[12],16 µg/mL
same,MIC,[13],2 µg/mL
same,MIC,Salmonella enterica [14],0.25 µg/mL
same,MIC,Escherichia coli [15],0.25 µg/mL
same,MIC,[16],16 µg/mL
same,MIC,[17],16 µg/mL
same,MIC,Escherichia coli [18],0.065 µg/mL
